Reference: ChEMBL document CHEMBL4689842, “EUbOPEN Chemogenomics Library wave 1” (2021)
Several values for one entry are separate records, joined by “and”; a condition that tells them apart may be missing. Equal values may be shown once.

Tested on: HEK-293T
Assay: Multiplex assay against HEK293T;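 as to Population Tubulin-Different-Phenotype (%): share of the cells with healthy nuclei that show this phenotype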
Format: toxicity, cell-based
Conditions: human
Procedure, shortened: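 Imaging took place on a CQ1 microscope at 37°C and 5% CO2 once compound had been added to live cells stained at seeding with Hoechst33342, BioTracker Green Microtubule Cytoskeleton Dye, MitoTracker Red and Annexin V Alexa Fluor 680. CellPathfinder machine-learning gating classed cells as Hoechst high-intensity objects or normal cells, classed normal cells as having healthy, pyknosed or fragmented nuclei, and classed pyknosed cells as mitotic or apoptotic. Tubulin, mitochondrial-mass and membrane-permeability phenotypes are per cents of the healthy-nucleus cells.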

[1] = 12 h, 1 µM, compound concentration 1 uM, replicate 1
[2] = 12 h, 1 µM, compound concentration 1 uM, replicate 2
[3] = 12 h, 10 µM, compound concentration 10 uM, replicate 1
[4] = 12 h, 10 µM, compound concentration 10 uM, replicate 2
[5] = 24 h, 1 µM, compound concentration 1 uM, replicate 1
[6] = 24 h, 1 µM, compound concentration 1 uM, replicate 2
[7] = 24 h, 10 µM, compound concentration 10 uM, replicate 1
[8] = 24 h, 10 µM, compound concentration 10 uM, replicate 2
[9] = 48 h, 10 µM, compound concentration 10 uM, replicate 1
[10] = 48 h, 10 µM, compound concentration 10 uM, replicate 2

Structure (SMILES): Cc1c(Nc2ccc(S(=O)(=O)N3CCN(C)CC3)cc2F)nc2ccc(Nc3cnn(C4CC4)c3)cn2c1=O
- Population Apoptotic (%) [1]: 17%
- Population Fragmented Nuclei (%) [1]: 13%
- Population Healthy Nuclei (%) [1]: 52%
- Population Hoechst High Intensity Objects (%) [1]: 16%
- Population Membrane Permeable-Phenotype (%) [1]: 15%
- Population Mitochondria Different-Phenotype (%) [1]: 11%
- Population Mitotic Cells (%) [1]: 82%
- Population Normal (%) [1]: 83%
- Population Pyknosed Nuclei (%) [1]: 33%
- Population Tubulin-Different-Phenotype (%) [1]: 47%
- Total Cell Count [1]: 566
- Population Apoptotic (%) [2]: 11%
- Population Fragmented Nuclei (%) [2]: 3%
- Population Healthy Nuclei (%) [2]: 83%
- Population Hoechst High Intensity Objects (%) [2]: 3%
- Population Membrane Permeable-Phenotype (%) [2]: 14%
- Population Mitochondria Different-Phenotype (%) [2]: 29%
- Population Mitotic Cells (%) [2]: 88%
- Population Normal (%) [2]: 96%
- Population Pyknosed Nuclei (%) [2]: 12%
- Population Tubulin-Different-Phenotype (%) [2]: 73%
- Total Cell Count [2]: 888
- Population Apoptotic (%) [3]: 17%
- Population Fragmented Nuclei (%) [3]: 11%
- Population Healthy Nuclei (%) [3]: 73%
- Population Hoechst High Intensity Objects (%) [3]: 8%
- Population Membrane Permeable-Phenotype (%) [3]: 4%
- Population Mitochondria Different-Phenotype (%) [3]: 4%
- Population Mitotic Cells (%) [3]: 82%
- Population Normal (%) [3]: 91%
- Population Pyknosed Nuclei (%) [3]: 15%
- Population Tubulin-Different-Phenotype (%) [3]: 4%
- Total Cell Count [3]: 791
- Population Apoptotic (%) [4]: 4%
- Population Fragmented Nuclei (%) [4]: 6%
- Population Healthy Nuclei (%) [4]: 89%
- Population Hoechst High Intensity Objects (%) [4]: 2%
- Population Membrane Permeable-Phenotype (%) [4]: 2%
- Population Mitochondria Different-Phenotype (%) [4]: 10%
- Population Mitotic Cells (%) [4]: 95%
- Population Normal (%) [4]: 97%
- Population Pyknosed Nuclei (%) [4]: 4%
- Population Tubulin-Different-Phenotype (%) [4]: 7%
- Total Cell Count [4]: 1683
- Population Apoptotic (%) [5]: 27%
- Population Fragmented Nuclei (%) [5]: 16%
- Population Healthy Nuclei (%) [5]: 60%
- Population Hoechst High Intensity Objects (%) [5]: 11%
- Population Membrane Permeable-Phenotype (%) [5]: 21%
- Population Mitochondria Different-Phenotype (%) [5]: 9%
- Population Mitotic Cells (%) [5]: 72%
- Population Normal (%) [5]: 88%
- Population Pyknosed Nuclei (%) [5]: 23%
- Population Tubulin-Different-Phenotype (%) [5]: 65%
- Total Cell Count [5]: 536
- Population Apoptotic (%) [6]: 12%
- Population Fragmented Nuclei (%) [6]: 6%
- Population Healthy Nuclei (%) [6]: 85%
- Population Hoechst High Intensity Objects (%) [6]: 5%
- Population Mitochondria Different-Phenotype (%) [6]: 16%
- Population Mitotic Cells (%) [6]: 87%
- Population Normal (%) [6]: 94%
- Population Pyknosed Nuclei (%) [6]: 7%
- Population Tubulin-Different-Phenotype (%) [6]: 83%
- Total Cell Count [6]: 1100
- Population Apoptotic (%) [7]: 16%
- Population Fragmented Nuclei (%) [7]: 8%
- Population Healthy Nuclei (%) [7]: 85%
- Population Hoechst High Intensity Objects (%) [7]: 4%
- Population Membrane Permeable-Phenotype (%) [7]: 9%
- Population Mitochondria Different-Phenotype (%) [7]: 3%
- Population Mitotic Cells (%) [7]: 83%
- Population Normal (%) [7]: 95%
- Population Pyknosed Nuclei (%) [7]: 6%
- Population Tubulin-Different-Phenotype (%) [7]: 8%
- Total Cell Count [7]: 922
- Population Apoptotic (%) [8]: 0%
- Population Fragmented Nuclei (%) [8]: 18%
- Population Healthy Nuclei (%) [8]: 79%
- Population Hoechst High Intensity Objects (%) [8]: 3%
- Population Membrane Permeable-Phenotype (%) [8]: 7%
- Population Mitochondria Different-Phenotype (%) [8]: 2%
- Population Mitotic Cells (%) [8]: 100%
- Population Normal (%) [8]: 96%
- Population Pyknosed Nuclei (%) [8]: 2%
- Population Tubulin-Different-Phenotype (%) [8]: 10%
- Total Cell Count [8]: 2721

Structure (SMILES): Cc1c(Nc2ccc(S(=O)(=O)N3CCN(C)CC3)cc2F)nc2ccc(-c3cnn(C4CC4)c3)cn2c1=O
- Population Apoptotic (%) [1]: 19%
- Population Fragmented Nuclei (%) [1]: 13%
- Population Healthy Nuclei (%) [1]: 67%
- Population Hoechst High Intensity Objects (%) [1]: 9%
- Population Membrane Permeable-Phenotype (%) [1]: 4%
- Population Mitochondria Different-Phenotype (%) [1]: 6%
- Population Mitotic Cells (%) [1]: 80%
- Population Normal (%) [1]: 90%
- Population Pyknosed Nuclei (%) [1]: 18%
- Population Tubulin-Different-Phenotype (%) [1]: 6%
- Total Cell Count [1]: 755
- Population Apoptotic (%) [2]: 10%
- Population Fragmented Nuclei (%) [2]: 7%
- Population Healthy Nuclei (%) [2]: 87%
- Population Hoechst High Intensity Objects (%) [2]: 2%
- Population Membrane Permeable-Phenotype (%) [2]: 2%
- Population Mitochondria Different-Phenotype (%) [2]: 9%
- Population Mitotic Cells (%) [2]: 89%
- Population Normal (%) [2]: 97%
- Population Pyknosed Nuclei (%) [2]: 4%
- Population Tubulin-Different-Phenotype (%) [2]: 10%
- Total Cell Count [2]: 1860
- Population Apoptotic (%) [3]: 43% and 17%
- Population Fragmented Nuclei (%) [3]: 44% and 17%
- Population Healthy Nuclei (%) [3]: 37% and 61%
- Population Hoechst High Intensity Objects (%) [3]: 45% and 18%
- Population Membrane Permeable-Phenotype (%) [3]: 2% and 7%
- Population Mitotic Cells (%) [3]: 56% and 82%
- Population Normal (%) [3]: 54% and 81%
- Population Pyknosed Nuclei (%) [3]: 18% and 20%
- Population Tubulin-Different-Phenotype (%) [3]: 40% and 15%
- Total Cell Count [3]: 1012 and 786
- Population Apoptotic (%) [4]: 16% and 6%
- Population Fragmented Nuclei (%) [4]: 14% and 9%
- Population Healthy Nuclei (%) [4]: 32% and 84%
- Population Hoechst High Intensity Objects (%) [4]: 22% and 9%
- Population Membrane Permeable-Phenotype (%) [4]: 4% and 8%
- Population Mitotic Cells (%) [4]: 83% and 93%
- Population Normal (%) [4]: 77% and 90%
- Population Tubulin-Different-Phenotype (%) [4]: 64% and 33%
- Population Apoptotic (%) [5]: 15%
- Population Fragmented Nuclei (%) [5]: 11%
- Population Healthy Nuclei (%) [5]: 77%
- Population Hoechst High Intensity Objects (%) [5]: 5%
- Population Membrane Permeable-Phenotype (%) [5]: 8%
- Population Mitochondria Different-Phenotype (%) [5]: 4%
- Population Mitotic Cells (%) [5]: 84%
- Population Normal (%) [5]: 94%
- Population Pyknosed Nuclei (%) [5]: 10%
- Population Tubulin-Different-Phenotype (%) [5]: 10%
- Total Cell Count [5]: 923
- Population Apoptotic (%) [6]: 1%
- Population Fragmented Nuclei (%) [6]: 23%
- Population Healthy Nuclei (%) [6]: 74%
- Population Hoechst High Intensity Objects (%) [6]: 2%
- Population Membrane Permeable-Phenotype (%) [6]: 7%
- Population Mitochondria Different-Phenotype (%) [6]: 2%
- Population Mitotic Cells (%) [6]: 98%
- Population Normal (%) [6]: 97%
- Population Pyknosed Nuclei (%) [6]: 1%
- Population Tubulin-Different-Phenotype (%) [6]: 14%
- Total Cell Count [6]: 3127
- Population Apoptotic (%) [7]: 41%
- Population Healthy Nuclei (%) [7]: 39% and 75%
- Population Membrane Permeable-Phenotype (%) [7]: 8%
- Population Mitotic Cells (%) [7]: 58% and 76%
- Population Normal (%) [7]: 56% and 86%
- Population Pyknosed Nuclei (%) [7]: 16% and 12%
- Population Tubulin-Different-Phenotype (%) [7]: 51% and 32%
- Total Cell Count [7]: 1052 and 818
- Population Fragmented Nuclei (%) [8]: 11% and 14%
- Population Healthy Nuclei (%) [8]: 42% and 80%
- Population Mitotic Cells (%) [8]: 77% and 93%
- Population Normal (%) [8]: 75% and 92%
- Population Tubulin-Different-Phenotype (%) [8]: 64% and 49%
- Population Apoptotic (%) [9]: 44%
- Population Fragmented Nuclei (%) [9]: 37%
- Population Healthy Nuclei (%) [9]: 47%
- Population Hoechst High Intensity Objects (%) [9]: 40%
- Population Membrane Permeable-Phenotype (%) [9]: 5%
- Population Mitochondria Different-Phenotype (%) [9]: 35%
- Population Mitotic Cells (%) [9]: 55%
- Population Normal (%) [9]: 59%
- Population Pyknosed Nuclei (%) [9]: 14%
- Population Tubulin-Different-Phenotype (%) [9]: 58%
- Total Cell Count [9]: 1023
- Population Apoptotic (%) [10]: 26%
- Population Fragmented Nuclei (%) [10]: 12%
- Population Healthy Nuclei (%) [10]: 61%
- Population Hoechst High Intensity Objects (%) [10]: 19%
- Population Membrane Permeable-Phenotype (%) [10]: 12%
- Population Mitotic Cells (%) [10]: 73%
- Population Normal (%) [10]: 80%
- Population Pyknosed Nuclei (%) [10]: 25%
- Population Tubulin-Different-Phenotype (%) [10]: 69%
- Total Cell Count [10]: 372
